The text below walks through data of PubChem BioAssay.

A short description of assay [1]: hit retest on RPL19A-GFP reporter strain – cell-based, S. cerevisiae, flow cytometry, cherry picks, mother/daughter gates, confirmation (AID 2270;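 active = GFP response below 50% of the DMSO control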). To be noted: 3 h, at 10 µM, stronger effect = lower value, 100 = same GFP as DMSO wells.
Assay [2] can be described thus: yeast TOR pathway reporter LAP4-GFP change – cell-based, cherry picks, flow cytometry, mother/daughter gates, confirmation (AID 2271;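 active = GFP response above 150% of the DMSO control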;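 note: ratio of sample to DMSO plate mean so 100% equals DMSO level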). To be noted: S. cerevisiae LAP4-GFP strain, 3 h, at 10 µM, stronger effect = higher value, 100 means same as DMSO control. The method in brief: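 material = Alexa 633-stained baker's yeast GFP-fusion strain | amount = 0.2 OD600 cells | schedule = 30 °C, 3 h compound incubation, rotating | signal = GFP by flow cytometry | measure = per-gate (all, mother, daughter) GFP response vs DMSO | controls = positive rapamycin (400 ng/mL), negative DMSO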

Assay [3] in a line: TOR pathway reporter MEP2-GFP, retest of hits – S. cerevisiae, flow cytometry GFP, cherry picks, confirmation (AID 2272;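 active = GFP response above 150% of the DMSO control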;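 note: ratio of well signal to plate DMSO mean so 100% equals DMSO level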). To be noted: S. cerevisiae MEP2-GFP strain, 3 h, at 10 µM, stronger effect = higher value. In general terms: Flow cytometry measures light scatter and fluorescence of single cells or particles in a stream.
A short description of assay [4]: yeast AGP1-GFP fluorescence change, single-dose – cell-based, flow cytometry, S. cerevisiae, cherry picks, confirmation (AID 2273).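 Note: median GFP channel fluorescence over the whole cell population gate.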 To be noted: S. cerevisiae AGP1-GFP strain, 3 h, at 10 µM.
Assay [5] can be described thus: TOR pathway CIT2 reporter hit retest – S. cerevisiae, GFP fusion, cherry picks, mother/daughter gates, confirmation (AID 2274). As to conditions: S. cerevisiae CIT2-GFP strain, flow cytometry, 3 h, at 10 µM, stronger effect = higher value.
[6] abbreviates: measured here: daughter cell gate.
Where [7] appears, read: measured here: mother cell gate.
Setting [8] is: measured here: daughter cell gate response.
Setting [9] is: measured here: mother cell gate response.

The source made the active and inactive calls.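 Rule for the calls, unless noted: active = GFP response above 150% of the DMSO level; inconclusive = fewer than 70 events counted for a yeast strain; inactive = the rest.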

Consider `NS(=O)(=O)c1ccc(S(=O)(=O)c2ccccc2)nc1`, for which the GFP response vs DMSO was 98.2% (inactive) in assay [1], 99.1% in assay [1] (setting [6]), 96.9% in assay [1] (setting [7]) and 102% (inactive) in assay [3]. The values for the GFP response relative to DMSO in assay [2], in assay [2] (setting [8]) and in assay [2] (setting [9]) were 97.9% (inactive), 97.6% and 97.2%, respectively. In addition, the GFP response, % of DMSO in assay [4] was 95.6% (inactive); in assay [5], 103% (inactive); in assay [5] (setting [6]), 105%; in assay [5] (setting [7]), 102%.
Turning to `O=C(Nc1cc(Sc2ccccn2)cc([N+](=O)[O-])c1)c1ccc([N+](=O)[O-])cc1`, the GFP response vs DMSO is 97.8% (inactive) in assay [1], 98.4% in assay [1] (setting [6]), 96.9% in assay [1] (setting [7]) and 110% (inactive) in assay [3]. For the same molecule, the GFP response relative to DMSO in assay [2] was 98.9% (inactive); in assay [2] (setting [8]), 101%; in assay [2] (setting [9]), 98.4%. For the same molecule, the GFP response, % of DMSO in assay [4] is 104% (inactive); in assay [5] it was 107% (inactive); in assay [5] (setting [6]) it was 106%; in assay [5] (setting [7]), 106%.
For the molecule `O=C(Oc1c(Cl)cc(Cl)c2cccnc12)c1ccco1`, the GFP response vs DMSO is 103% (inactive) in assay [1], 89.2% in assay [1] (setting [6]), 100% in assay [1] (setting [7]) and 128% (inactive) in assay [3]. Also, the GFP response relative to DMSO was 196% (active) in assay [2], 148% in assay [2] (setting [8]) and 199% in assay [2] (setting [9]). The GFP response, % of DMSO in assay [4] was 95.9% (inactive); in assay [5], 95.9% (inactive); in assay [5] (setting [6]), 86.6%; in assay [5] (setting [7]), 93.2%.
In the case of `O=C(Nc1ccccc1O)c1ccccc1O`, the GFP response vs DMSO in assay [1] was 95.8% (inactive); in assay [1] (setting [6]), 96.4%; in assay [1] (setting [7]) it was 94.2%; in assay [3], 106% (inactive). Moreover, the figures for the GFP response relative to DMSO in assay [2], in assay [2] (setting [8]) and in assay [2] (setting [9]) were 96.5% (inactive), 96% and 95.4%, respectively. Further, the GFP response, % of DMSO is 103% (inactive) in assay [4], 101% (inactive) in assay [5], 103% in assay [5] (setting [6]) and 100% in assay [5] (setting [7]).
For the molecule `CN(C(=O)c1ccccc1Cl)c1ccccc1`, the GFP response vs DMSO in assay [1] is 100% (inactive); in assay [1] (setting [6]), 100%; in assay [1] (setting [7]) it was 98.8%; in assay [3], 97.2% (inactive). Further, the GFP response relative to DMSO was 94.1% (inactive) in assay [2], 96% in assay [2] (setting [8]) and 93.4% in assay [2] (setting [9]). Moreover, the GFP response, % of DMSO in assay [4] was 103% (inactive); in assay [5], 101% (inactive); in assay [5] (setting [6]) it was 103%; in assay [5] (setting [7]), 102%.
Consider `O=C1CC(c2ccccc2)CN1S(=O)(=O)c1ccccc1` (stereo not drawn), for which the GFP response vs DMSO was 98.4% (inactive) in assay [1], 96.4% in assay [1] (setting [6]), 98.9% in assay [1] (setting [7]) and 105% (inactive) in assay [3]. Moreover, the GFP response relative to DMSO is 97.9% (inactive) in assay [2], 99.2% in assay [2] (setting [8]) and 97.2% in assay [2] (setting [9]). In addition, the GFP response, % of DMSO in assay [4] is 101% (inactive); in assay [5], 103% (inactive); in assay [5] (setting [6]), 103%; in assay [5] (setting [7]), 103%.
Regarding `NC(=O)COc1ccc(C(=O)/C=C2/C(=O)Nc3ccccc32)cc1`, the GFP response vs DMSO in assay [1] was 94% (inactive); in assay [1] (setting [6]), 93.4%; in assay [1] (setting [7]) it was 81%; in assay [3] it was 94.1% (inactive). Besides, the GFP response relative to DMSO is 95.4% (inactive) in assay [2], 91.2% in assay [2] (setting [8]) and 96.1% in assay [2] (setting [9]). For the same molecule, the GFP response, % of DMSO in assay [4] was 107% (inactive); in assay [5], 101% (inactive); in assay [5] (setting [6]), 103%; in assay [5] (setting [7]) it was 101%.
With `Cc1ccc(N2C3=C(C(=O)CC(C)(C)C3)C(c3cn(C)nc3C)C3=C2CC(C)(C)CC3=O)cc1`, the GFP response vs DMSO in assay [1] was 105% (inactive); in assay [1] (setting [6]) it was 102%; in assay [1] (setting [7]) it was 104%; in assay [3] it was 131% (inactive). Also, the GFP response relative to DMSO in assay [2] was 119% (inactive); in assay [2] (setting [8]) it was 122%; in assay [2] (setting [9]), 117%. In addition, the GFP response, % of DMSO in assay [4] is 103% (inactive); in assay [5], 134% (inactive); in assay [5] (setting [6]) it was 132%; in assay [5] (setting [7]), 132%.
For the molecule `COc1ccc2c(c1)C=Cc1ccccc1O2`, the GFP response vs DMSO in assay [1] was 98.4% (inactive); in assay [1] (setting [6]) it was 97.6%; in assay [1] (setting [7]) it was 99.5%; in assay [3] it was 98.3% (inactive). Moreover, the values for the GFP response relative to DMSO in assay [2], in assay [2] (setting [8]) and in assay [2] (setting [9]) were 99.2% (inactive), 99.2% and 99.3%, respectively. Moreover, the GFP response, % of DMSO in assay [4] is 95.6% (inactive); in assay [5], 104% (inactive); in assay [5] (setting [6]), 106%; in assay [5] (setting [7]) it was 102%.
For `CC(=O)Nc1ccc(NC(=O)CSc2ncc(C(=O)Nc3ccccc3)c(=O)n2C)cc1`, the GFP response vs DMSO in assay [1] was 96.6% (inactive); in assay [1] (setting [6]) it was 97.1%; in assay [1] (setting [7]), 99.1%; in assay [3] it was 96.8% (inactive). Besides, the results for the GFP response relative to DMSO in assay [2], in assay [2] (setting [8]) and in assay [2] (setting [9]) were 97% (inactive), 97.5% and 97.3%, respectively. Also, the GFP response, % of DMSO in assay [4] is 103% (inactive); in assay [5], 105% (inactive); in assay [5] (setting [6]), 103%; in assay [5] (setting [7]), 104%.
Consider `COC(=O)c1ccc2nc(Nc3nc4ccc(F)cc4s3)sc2c1`, for which the GFP response vs DMSO in assay [1] is 101% (inactive); in assay [1] (setting [6]) it was 101%; in assay [1] (setting [7]), 102%; in assay [3], 97.8% (inactive). Also, the GFP response relative to DMSO in assay [2] was 81.8% (inactive); in assay [2] (setting [8]), 84.8%; in assay [2] (setting [9]), 86%. The GFP response, % of DMSO in assay [4] is 97% (inactive); in assay [5], 108% (inactive); in assay [5] (setting [6]), 105%; in assay [5] (setting [7]) it was 109%.
Consider `CC(=O)c1ccc(N2CCN(S(=O)(=O)c3ccc4c(c3)CC(C)N4C(C)=O)CC2)cc1` (stereo not drawn), for which the GFP response vs DMSO in assay [1] is 95.8% (inactive); in assay [1] (setting [6]) it was 93.9%; in assay [1] (setting [7]) it was 91.9%; in assay [3], 103% (inactive). Besides, the GFP response relative to DMSO in assay [2] is 98.9% (inactive); in assay [2] (setting [8]), 97.5%; in assay [2] (setting [9]), 98.4%. In addition, the GFP response, % of DMSO in assay [4] is 98.8% (inactive); in assay [5], 104% (inactive); in assay [5] (setting [6]), 99.3%; in assay [5] (setting [7]) it was 103%.
As to `Cc1nn(Cc2c(Cl)cccc2Cl)c(C)c1NC(=O)c1sc2ccccc2c1Cl`, the GFP response vs DMSO is 94.8% (inactive) in assay [1], 95.7% in assay [1] (setting [6]), 95.8% in assay [1] (setting [7]) and 99.5% (inactive) in assay [3]. Moreover, the GFP response relative to DMSO in assay [2] is 95.3% (inactive); in assay [2] (setting [8]), 93.6%; in assay [2] (setting [9]) it was 98.5%. For the same molecule, the GFP response, % of DMSO is 108% (inactive) in assay [4], 104% (inactive) in assay [5], 100% in assay [5] (setting [6]) and 106% in assay [5] (setting [7]).
